ChEMBL document CHEMBL1151442, “Genetic and phenotypic identification of fusidic acid-resistant mutants with the small-colony-variant phenotype in Staphylococcus aureus” (2007)
Active and inactive are the calls of the source. No cut-off for these calls is given here.

Legend:
Format in all cases: functional
Staphylococcus aureus [1] = experiment: Antibacterial activity against fusidic acid-resistant Staphylococcus aureus AH198 harboring Gly452Ser mutation in fusA gene after 18 to 24 hrs by Etest strip assay
Method in brief: (§1)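 Mutants of lab strain 8325-4 were selected on LA with FA 2 μg/ml for 48 h at 37°C and purified on selective medium. For the MIC, one colony was suspended in 0.9% NaCl to 0.5 McFarland and swabbed onto Mueller-Hinton agar. An Etest strip was applied and plates were incubated at 37°C for 18–24 h until the lawn was evident.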

Staphylococcus aureus [2] = experiment: Antibacterial activity against fusidic acid-resistant Staphylococcus aureus AH187 harboring His457Tyr mutation in fusA gene after 18 to 24 hrs by Etest strip assay; method in brief: as §1
Staphylococcus aureus [3] = experiment: Antibacterial activity against fusidic acid-resistant Staphylococcus aureus AH194 harboring Pro404Leu mutation in fusA gene after 18 to 24 hrs by Etest strip assay; method in brief: as §1
Staphylococcus aureus [4] = experiment: Antibacterial activity against fusidic acid-resistant Staphylococcus aureus AH206 harboring Arg464Ser mutation in fusA gene after 18 to 24 hrs by Etest strip assay; method in brief: as §1
Staphylococcus aureus [5] = experiment: Antibacterial activity against fusidic acid-resistant Staphylococcus aureus AH197 harboring Leu456Phe mutation in fusA gene after 18 to 24 hrs by Etest strip assay; method in brief: as §1
Staphylococcus aureus [6] = experiment: Antibacterial activity against fusidic acid-resistant Staphylococcus aureus AH190 harboring Arg464His mutation in fusA gene after 18 to 24 hrs by Etest strip assay; method in brief: as §1
Staphylococcus aureus [7] = experiment: Antibacterial activity against fusidic acid-resistant Staphylococcus aureus AH207 harboring Thr385Asn mutation in fusA gene after 18 to 24 hrs by Etest strip assay; method in brief: as §1
Staphylococcus aureus [8] = experiment: Antibacterial activity against fusidic acid-resistant Staphylococcus aureus AH196 harboring Pro406Leu mutation in fusA gene after 18 to 24 hrs by Etest strip assay; method in brief: as §1
Staphylococcus aureus [9] = experiment: Ratio of MIC for kanamycin-resistant Staphylococcus aureus harboring mutations in FusA gene to MIC for wild type kanamycin-susceptible Staphylococcus aureus AH001
Staphylococcus aureus [10] = experiment: Antibacterial activity against fusidic acid-resistant Staphylococcus aureus AH201 harboring Gly452Cys mutation in fusA after 18 to 24 hrs by Etest strip assay; method in brief: as §1
Staphylococcus aureus [11] = experiment: Ratio of MIC for kanamycin-resistant Staphylococcus aureus harboring mutations in FusE gene to MIC for wild type kanamycin-susceptible Staphylococcus aureus AH001

GENTAMICIN
Activity (Staphylococcus aureus [1]): Active | Activity (Staphylococcus aureus [2]): Active | Activity (Staphylococcus aureus [3]): Active | Activity (Staphylococcus aureus [4]): Active | Activity (Staphylococcus aureus [5]): Active | Activity (Staphylococcus aureus [6]): Active | Activity (Staphylococcus aureus [7]): Active | Activity (Staphylococcus aureus [8]): Active | fold change (FC) (Staphylococcus aureus [9]): 4 | Activity (Staphylococcus aureus [10]): Active | fold change (FC) (Staphylococcus aureus [11]): 4
